Experimental data from ChEMBL document CHEMBL1649062, “Integration of lead optimization with crystallography for a membrane-bound ion channel target: discovery of a new class of AMPA receptor positive allosteric modulators” (J Med Chem, 2011).
In brackets after ≈: the same amount, converted by molar mass.

Columns and labels:
Glutamate receptor 2 [1] = biological target: T1, Glutamate receptor 2 (Homo sapiens, UniProt P42262); test: Allosteric modulation of human recombinant GluA2 receptor flip isoform expressed in HEK293 cells assessed as potentiation of glutamate-induced calcium influx by Fluo-4/FLIPR method; format: cell-based
T1 sequence (P42262 whole entry, canonical isoform): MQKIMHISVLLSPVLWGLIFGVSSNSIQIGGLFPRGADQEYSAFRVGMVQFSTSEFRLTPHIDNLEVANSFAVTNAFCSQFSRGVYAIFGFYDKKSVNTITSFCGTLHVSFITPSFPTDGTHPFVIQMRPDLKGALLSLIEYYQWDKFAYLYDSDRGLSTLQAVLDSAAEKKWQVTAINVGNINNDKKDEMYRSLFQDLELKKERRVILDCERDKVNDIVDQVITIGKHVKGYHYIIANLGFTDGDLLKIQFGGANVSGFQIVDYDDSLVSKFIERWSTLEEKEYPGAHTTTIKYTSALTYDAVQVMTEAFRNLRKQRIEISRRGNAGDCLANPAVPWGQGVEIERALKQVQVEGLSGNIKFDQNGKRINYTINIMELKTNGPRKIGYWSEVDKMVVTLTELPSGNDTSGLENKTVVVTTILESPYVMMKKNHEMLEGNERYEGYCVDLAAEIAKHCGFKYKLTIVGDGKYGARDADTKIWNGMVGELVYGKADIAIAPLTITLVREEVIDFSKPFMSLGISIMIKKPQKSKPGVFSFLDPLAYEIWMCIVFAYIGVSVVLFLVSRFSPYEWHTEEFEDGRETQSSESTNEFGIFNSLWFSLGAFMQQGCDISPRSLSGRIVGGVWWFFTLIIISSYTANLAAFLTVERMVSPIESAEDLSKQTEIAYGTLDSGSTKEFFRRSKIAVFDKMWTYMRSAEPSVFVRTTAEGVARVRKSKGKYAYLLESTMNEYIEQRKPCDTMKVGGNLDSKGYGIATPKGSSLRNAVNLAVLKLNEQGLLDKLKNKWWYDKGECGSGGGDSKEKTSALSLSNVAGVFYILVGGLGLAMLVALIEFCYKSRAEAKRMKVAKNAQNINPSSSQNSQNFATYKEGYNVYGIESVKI
Outline: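 Stable GluA2 flip (unedited) cell line grown in DMEM/F12 with 10% FBS and seeded to confluence 2-3 days before use. Cells washed in HEPES buffer (pH 7.3) and loaded with 2 μM Fluo-4 AM for 60 min at room temperature. On FLIPR, compound was added 5 min before 100 μM glutamate. pEC50 and asymptotic maximum are relative to the maximal response to cyclothiazide, n ≥ 3.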

Glutamate receptor 2 [2] = biological target: T1, Glutamate receptor 2; test: Allosteric modulation of human recombinant GluA2 receptor flip isoform expressed in HEK293 cells assessed as potentiation of glutamate-induced calcium influx by Fluo-4/FLIPR method relative to cyclothiazide; format: cell-based
Outline: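 Stable GluA2 flip (unedited) cells seeded to confluence 2-3 days before assay; washed in HEPES buffer (145 NaCl, 5 KCl, 2 CaCl2, 1 MgCl2, 5.5 glucose, pH 7.3), loaded with 2 μM Fluo4-AM 60 min at room temperature. FLIPR dual addition: compound 5 min before 100 μM glutamate; fluorescence rise expressed against maximal cyclothiazide response, fitted pEC50 and Asym max; n ≥ 3.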

[3] = Kinetic solubility of the compound in phosphate buffered saline of pH 7.4; format: physicochemical
Outline: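 Kinetic solubility: 10 mM DMSO stock, 5 μL diluted to 100 μL with pH 7.4 phosphate-buffered saline, equilibrated 1 h at room temperature, filtered, filtrate quantified by calibrated flow-injection chemiluminescent nitrogen detection.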

[4] = Distribution coefficient, log D of the compound; format: physicochemical; settings: octanol/water
Cytochrome P450 2D6 = Cytochrome P450 2D6 (Homo sapiens, UniProt P10635); test: Inhibition of human CYP2D6 by fluorescence assay; format: ADME
Chain of Cytochrome P450 2D6 (P10635 whole entry): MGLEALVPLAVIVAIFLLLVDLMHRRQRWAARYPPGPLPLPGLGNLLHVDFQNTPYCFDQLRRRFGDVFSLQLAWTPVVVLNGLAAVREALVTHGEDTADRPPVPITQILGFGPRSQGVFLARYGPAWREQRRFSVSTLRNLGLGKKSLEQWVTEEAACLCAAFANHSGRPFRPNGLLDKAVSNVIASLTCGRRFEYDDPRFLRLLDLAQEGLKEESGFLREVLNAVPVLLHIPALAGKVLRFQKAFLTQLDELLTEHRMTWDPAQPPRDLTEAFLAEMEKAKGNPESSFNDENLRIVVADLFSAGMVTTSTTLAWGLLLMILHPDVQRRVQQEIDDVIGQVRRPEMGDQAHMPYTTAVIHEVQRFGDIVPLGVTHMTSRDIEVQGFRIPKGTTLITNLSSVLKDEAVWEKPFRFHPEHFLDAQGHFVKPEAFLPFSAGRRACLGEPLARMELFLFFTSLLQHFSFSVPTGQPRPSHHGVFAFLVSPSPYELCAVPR
Outline: (§1)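 Recombinant human CYP bactosomes (0.1 mg/mL) in 50 mM potassium phosphate pH 7.4, preincubated 10 min at 37 °C with test compound (0.1-10 μM, 7 concentrations) and fluorogenic substrate. Substrates: ethoxyresorufin 0.5 μM (1A2), FCA 50 μM (2C9), BMC 10 μM (2C19), MMC 10 μM (2D6), DEF 1 μM or 7-BQ 25 μM (3A4). Reaction started with NADPH regenerating system; metabolite formation read over 10 min. IC50 from percent of control rate; miconazole control; triplicate.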

Cytochrome P450 2C9 = Cytochrome P450 2C9 (Homo sapiens, UniProt P11712); test: Inhibition of human CYP2C9 by fluorescence assay; format: ADME; outline: as §1
Chain of Cytochrome P450 2C9 (P11712 whole entry): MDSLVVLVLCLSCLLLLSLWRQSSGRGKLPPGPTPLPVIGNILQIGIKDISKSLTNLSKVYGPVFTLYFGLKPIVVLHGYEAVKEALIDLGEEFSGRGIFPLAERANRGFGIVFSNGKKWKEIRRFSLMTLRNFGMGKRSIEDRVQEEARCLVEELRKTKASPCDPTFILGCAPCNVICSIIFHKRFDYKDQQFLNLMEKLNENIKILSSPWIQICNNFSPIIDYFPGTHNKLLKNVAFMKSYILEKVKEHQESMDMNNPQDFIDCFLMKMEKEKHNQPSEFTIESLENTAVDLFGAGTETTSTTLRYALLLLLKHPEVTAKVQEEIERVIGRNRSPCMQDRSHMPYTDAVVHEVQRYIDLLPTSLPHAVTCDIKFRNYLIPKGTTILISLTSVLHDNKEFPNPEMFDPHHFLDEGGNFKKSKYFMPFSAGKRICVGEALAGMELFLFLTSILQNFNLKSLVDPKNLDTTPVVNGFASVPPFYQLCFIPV

Cytochrome P450 3A4 = Cytochrome P450 3A4 (Homo sapiens, UniProt P08684); test: Inhibition of human CYP3A4 by fluorescence assay; format: ADME; outline: as §1
Chain of Cytochrome P450 3A4 (P08684 whole entry): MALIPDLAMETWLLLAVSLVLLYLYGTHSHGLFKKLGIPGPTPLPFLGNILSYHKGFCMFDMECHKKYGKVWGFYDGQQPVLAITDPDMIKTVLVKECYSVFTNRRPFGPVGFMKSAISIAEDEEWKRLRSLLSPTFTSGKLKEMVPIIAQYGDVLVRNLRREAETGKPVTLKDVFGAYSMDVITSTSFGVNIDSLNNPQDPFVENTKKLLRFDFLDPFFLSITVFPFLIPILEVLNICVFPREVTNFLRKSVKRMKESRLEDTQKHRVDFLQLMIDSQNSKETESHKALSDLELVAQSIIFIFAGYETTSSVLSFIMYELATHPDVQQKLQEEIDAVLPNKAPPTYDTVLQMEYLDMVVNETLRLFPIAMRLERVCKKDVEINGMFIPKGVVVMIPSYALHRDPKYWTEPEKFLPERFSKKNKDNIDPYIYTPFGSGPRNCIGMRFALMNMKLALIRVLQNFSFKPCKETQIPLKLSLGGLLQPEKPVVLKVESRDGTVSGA

[5] = Cmax in rat at 3 mg/kg, po; format: ADME, organism-based; set-up: dose 3 mg/kg, route oral; settings: in vivo
[6] = Clearance in rat at 3 mg/kg, po; format: ADME, organism-based; set-up: dose 3 mg/kg, route oral; settings: in vivo
Outline: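 Rats dosed orally at 3 mg/kg; blood sampled via the hepatic portal vein and heart. Estimated clearance derived from in vivo hepatic extraction, taking rat liver blood flow as 85 (mL/min)/kg.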

in vivo = settings: rat, po, 3 mg/kg
Brain = test: Brain tissue binding in rat at 3 mg/kg, po; format: ADME, organism-based; set-up: dose 3 mg/kg, route oral; settings: in vivo
[7] = Plasma protein binding in rat at 3 mg/kg, po; format: ADME, organism-based; set-up: dose 3 mg/kg, route oral; settings: read-out: PPB (converted)
[8] = AUC ( 0 to t) in rat at 3 mg/kg, po; format: ADME, organism-based, Plasma; set-up: dose 3 mg/kg, route oral; settings: plasma
[9] = Inhibition of human CYP450 by fluorescence assay; format: ADME
Outline: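 Recombinant human CYP1A2, 2C9, 2C19, 2D6 and 3A4 bactosomes (0.1 mg/mL protein) preincubated 10 min at 37 °C in 50 mM potassium phosphate pH 7.4 with test compound (0.1–10 μM, methanol 3–4.5% final) and fluorogenic probe: ethoxyresorufin 0.5 μM (1A2), FCA 50 μM (2C9), BMC 10 μM (2C19), MMC 10 μM (2D6), DEF 1 μM or 7-BQ 25 μM (3A4). NADPH-regenerating system added; fluorescent metabolite read 10 min; rate as % control; IC50 fitted; triplicate.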

[10] = Apparent permeability of the compound; format: ADME; settings: not told
Outline: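 Artificial membrane permeability: donor holds 10 mM sample in pH 7.05 phosphate buffer with 0.5% hydroxypropylcyclodextrin. Membrane is 1.8% phosphatidylcholine and 1% cholesterol in decane. Donor and acceptor concentrations measured by LCMS after 3 h at room temperature; permeability expressed in nm/s.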

Cytochrome P450 1A2 = biological target: T2, Cytochrome P450 1A2 (Homo sapiens, UniProt P05177); test: Inhibition of human CYP1A2 by fluorescence assay; format: ADME; outline: as §1
T2 sequence (P05177 whole entry): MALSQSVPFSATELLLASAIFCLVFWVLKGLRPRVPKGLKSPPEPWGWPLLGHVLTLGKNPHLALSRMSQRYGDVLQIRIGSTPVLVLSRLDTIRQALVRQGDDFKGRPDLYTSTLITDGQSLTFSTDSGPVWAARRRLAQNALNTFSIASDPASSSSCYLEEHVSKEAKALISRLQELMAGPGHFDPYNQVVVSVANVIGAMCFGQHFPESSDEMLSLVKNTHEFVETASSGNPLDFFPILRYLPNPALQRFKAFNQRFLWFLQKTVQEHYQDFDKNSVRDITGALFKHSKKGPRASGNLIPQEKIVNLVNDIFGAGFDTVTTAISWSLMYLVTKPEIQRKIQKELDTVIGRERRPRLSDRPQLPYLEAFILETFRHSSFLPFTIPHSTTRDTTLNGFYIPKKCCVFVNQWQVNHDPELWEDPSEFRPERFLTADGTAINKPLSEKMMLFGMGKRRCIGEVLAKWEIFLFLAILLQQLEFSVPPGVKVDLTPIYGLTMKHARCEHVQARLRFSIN

Cytochrome P450 2C19 = Cytochrome P450 2C19 (Homo sapiens, UniProt P33261); test: Inhibition of human CYP2C19 by fluorescence assay; format: ADME; outline: as §1
Chain of Cytochrome P450 2C19 (P33261 whole entry): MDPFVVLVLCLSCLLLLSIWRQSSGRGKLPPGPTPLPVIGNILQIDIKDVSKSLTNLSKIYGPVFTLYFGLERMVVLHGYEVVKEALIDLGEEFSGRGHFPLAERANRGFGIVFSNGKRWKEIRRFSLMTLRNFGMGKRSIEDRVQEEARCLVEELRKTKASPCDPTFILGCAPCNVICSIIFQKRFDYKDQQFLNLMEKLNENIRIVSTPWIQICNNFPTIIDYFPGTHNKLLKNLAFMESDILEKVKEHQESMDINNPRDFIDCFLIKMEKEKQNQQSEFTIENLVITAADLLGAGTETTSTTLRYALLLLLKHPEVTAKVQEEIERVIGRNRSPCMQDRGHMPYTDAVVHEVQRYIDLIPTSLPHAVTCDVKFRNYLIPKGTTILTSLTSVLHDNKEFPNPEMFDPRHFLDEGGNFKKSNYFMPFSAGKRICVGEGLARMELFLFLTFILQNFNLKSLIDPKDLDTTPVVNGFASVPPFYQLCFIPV

Row | SMILES | EC50 (Glutamate receptor 2 [1]) [µM] | Activity (Glutamate receptor 2 [2]) [%] | solubility kinetic [3] [µg/mL] | logD [4] | IC50 (Cytochrome P450 2D6) [µM] | IC50 (Cytochrome P450 2C9) [µM] | IC50 (Cytochrome P450 3A4) [µM] | Cmax [5] [ng/mL] | CL/F [6] [mL/min/kg] | Kp (in vivo; brain and blood) | Brain tissue binding (% bound) (Brain) [%] | fraction unbound [7] | AUC(0-t) [8] [ng·h/mL] | IC50 [9] [µM] | Kp (in vivo; brain) | Papp [10] [×10⁻⁶ cm/s] | IC50 (Cytochrome P450 1A2) [µM] | IC50 (Cytochrome P450 2C19) [µM]
1 | O=C(c1ccc(-n2nc(C(F)(F)F)c3c2CCCC3)cc1)N1CCCCC1 | > 100 | 100 | 16 (≈ 42.4 µM) | 1.6 |  |  |  |  |  |  |  |  |  |  |  |  |  | 
2 | O=C(Cc1ccc(-n2nc(C(F)(F)F)c3c2CCCC3)cc1)NC1CCCC1 | 63.1 | 100 |  |  | 8 | 0.2 | 0.7 |  |  |  |  |  |  |  |  |  |  | 
3 | O=C(Cc1ccc(-n2nc(C(F)(F)F)c3c2CCCC3)cc1)N1CCCC1 | 3.16 | 82 | 77 (≈ 204 µM) | 3.3 |  | 3 |  | 95 | 55 | 0.9 | 98.1 | 0.004 | 166 |  |  |  |  | 
4 | CN(C)C(=O)Cc1ccc(-n2nc(C(F)(F)F)c3c2CCCC3)cc1 | 2 | 107 | 118 (≈ 336 µM) | 2.3 |  | 7 |  | 260 | 47 | 2.8 | 98.8 | 0.022 | 262 |  |  |  |  | 
5 | CC(=O)N(C)Cc1ccc(-n2nc(C(F)(F)F)c3c2CCCC3)cc1 | 2 | 94 |  | 1.3 |  |  |  |  |  |  |  |  |  |  |  |  |  | 
6 | O=C(C(F)c1ccc(-n2nc(C(F)(F)F)c3c2CCCC3)cc1)N1CCCC1 (stereo unspecified) | 31.6 | 98 | 124 (≈ 314 µM) | 3.4 |  |  |  |  |  |  |  |  |  | > 10 |  |  |  | 
7 | O=C(Cc1ccc(-n2nc(C(F)(F)F)c3c2CCCC3)cc1F)N1CCCC1 | 1.26 | 79 | 41 (≈ 104 µM) | 3.7 |  | 7 |  | 111 | 55 | 0.3 | 99.4 | 0.002 | 248 |  |  |  |  | 
8 | O=C1CCCN1Cc1ccc(-n2nc(C(F)(F)F)c3c2CCCC3)cc1F | 1 | 112 | 88 (≈ 231 µM) | 3.3 |  | 9 |  | 167 | 47 |  |  | 0.011 | 331 |  | 1.3 | 42 | 2 | 
9 | CN(CCc1ccccc1)C(=O)c1ccc(-n2nc(C(F)(F)F)c3c2CCCC3)cc1 | 39.8 | 84 | 57 (≈ 133 µM) | 3 |  | 1 |  |  |  |  |  |  |  |  |  |  |  | 3
10 | O=C1CCCN1Cc1ccc(-n2nc(C(F)(F)F)c3c2CCCC3)cc1 | 1 | 132 | 110 (≈ 303 µM) | 2.4 |  | 5 |  | 121 | 54 |  | 99.4 | 0.016 | 231 |  | 1.4 |  | 1 | 
11 | O=C(N1CCCC1)C(F)(F)c1ccc(-n2nc(C(F)(F)F)c3c2CCCC3)cc1 | 20 | 94 | 124 (≈ 300 µM) | 3.4 |  | 4 |  |  |  |  |  |  |  |  |  |  |  | 
12 | CC(C(=O)N1CCCC1)c1ccc(-n2nc(C(F)(F)F)c3c2CCCC3)cc1 (stereo unspecified) | 25.1 | 81 | 59 (≈ 151 µM) | 2.3 |  | 1 |  |  |  |  |  |  |  |  |  |  | 6 | 
13 | CC(=O)NCc1ccc(-n2nc(C(F)(F)F)c3c2CCCC3)cc1 | 1.26 | 79 | 47 (≈ 139 µM) |  |  |  |  |  |  |  |  |  |  | > 10 |  |  |  | 
14 | CCC(=O)NCc1ccc(-n2nc(C(F)(F)F)c3c2CCCC3)cc1 | 2.51 | 98 | 62 (≈ 176 µM) | 3.6 |  | 8 |  |  |  |  |  |  |  |  |  |  | 3.5 | 
15 | O=C(N1CCCC1)C1(c2ccc(-n3nc(C(F)(F)F)c4c3CCCC4)cc2)CC1 | 31.6 | 37 | 31 (≈ 76.8 µM) | 3.8 |  | 0.3 | 6 |  |  |  |  |  |  |  |  |  |  | 7
16 | CC(=O)c1ccc(-n2nc(C(F)(F)F)c3c2CCCC3)cc1 | 31.6 | 94 | 13 (≈ 42.2 µM) | 3 |  | 4 |  |  |  |  |  |  |  |  |  |  | 0.1 | 
17 | CN(C)S(=O)(=O)c1ccc(-n2nc(C(F)(F)F)c3c2CCCC3)cc1 | 20 | 63 | 5 (≈ 13.4 µM) | 3.1 |  | 2 |  |  |  |  |  |  |  |  |  |  |  | 
18 | CCCCN(C)C(=O)c1ccc(-n2nc(C(F)(F)F)c3c2CCCC3)cc1 | 15.8 | 86 | 65 (≈ 171 µM) | 3.2 | 8 | 6 |  |  |  |  |  |  |  |  |  |  |  | 
19 | CS(=O)(=O)c1ccc(-n2nc(C(F)(F)F)c3c2CCCC3)cc1 | 31.6 | 83 | 13 (≈ 37.8 µM) | 3.4 | 6 |  |  |  |  |  |  |  |  |  |  |  | 4 | 
